Screens from PubChem.
miR-122 sensor – inhibitors of miR-122 in Huh7 cells; Huh7 miR-122 Renilla luciferase sensor, 48 h; neutral wells = 0, positive control = 100; AID 602342; activation (reporter increase), % at 12.5 µM; 340,000 compounds, 0.3% hits;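 active = mean replicate activation score at least 90 and every replicate individually at or above 90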;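 also: higher luciferase means less miR-122 activity so hits act as miR-122 inhibitors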
Cneo AK release – causes C. neoformans cell lysis. lysis activity, % at 15 µM. AID 651654. 360,000 compounds, 0.2% hits. adenylate kinase release luminescence, 4 h; normalised: neutral wells 0, clomiphene wells 100;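 active = mean lysis activity across replicates of at least 80%, whatever share of replicates individually reach that level; inactive = mean lysis activity below 80%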
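Test system: log-phase Cryptococcus neoformans yeast cells. Input: 5 × 10^6 yeast cells/mL. Medium: fresh YPD growth medium. Doses: single dose. Incubation: static 4 h at 37 °C with compound, 1 h detection. Measured by: luminescent adenylate kinase detection reagent. Read-out: signal increase indicating cell lysis. Benchmarks: Clomiphene.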
rRNA inh HTS – inhibits bacterial ribosomal RNA function over humanized ribosomes; E. coli WT GFP vs humanized-ribosome RFP mutants, fluorescence, 24 h; stronger effect = lower value; DMSO median 0, no signal -100; GFP signal change (wild-type ribosome), % (no concentration beside the values); 350,000 compounds, 1.6% hits;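 active = significant combined selectivity score with lowered wild-type GFP, culture density cut under 30%, mutant RFP and density less affected; inactive = any of these conditions unmet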
E-selectin induc – induces E-selectin expression in human endothelial cells; P16581; HUVEC E-selectin immunofluorescence imaging; normalized: neutral wells 0, TNF-alpha wells 100; activation, % at 7.58 µM; 260,000 compounds, 0.37% hits;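 active = mean E-selectin-positive cell signal at least 10% of the positive control, reached in at least 60% of replicates, without over 20% cell loss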
Target sequence (P16581 whole entry, looked up): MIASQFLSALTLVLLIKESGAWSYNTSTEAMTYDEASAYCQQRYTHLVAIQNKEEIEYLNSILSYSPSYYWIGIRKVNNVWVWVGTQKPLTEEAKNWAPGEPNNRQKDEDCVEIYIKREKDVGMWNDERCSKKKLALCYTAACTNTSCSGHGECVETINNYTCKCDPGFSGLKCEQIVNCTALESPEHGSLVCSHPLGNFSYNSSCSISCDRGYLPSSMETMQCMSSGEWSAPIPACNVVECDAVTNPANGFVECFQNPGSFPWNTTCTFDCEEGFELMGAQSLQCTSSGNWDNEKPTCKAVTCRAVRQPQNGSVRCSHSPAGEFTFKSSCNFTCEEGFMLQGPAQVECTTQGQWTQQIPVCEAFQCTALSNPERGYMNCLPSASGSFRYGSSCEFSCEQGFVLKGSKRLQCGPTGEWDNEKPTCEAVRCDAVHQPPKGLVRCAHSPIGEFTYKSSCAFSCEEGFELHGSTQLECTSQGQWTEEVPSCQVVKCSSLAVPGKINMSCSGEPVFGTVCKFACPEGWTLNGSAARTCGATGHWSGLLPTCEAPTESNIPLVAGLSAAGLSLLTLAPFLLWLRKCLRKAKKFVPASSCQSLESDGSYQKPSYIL
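Read-out: % PE-positive cells | Test system: HUVEC | Doses: One compound dose added by pin transfer | Buffer or medium: EGM-2 over gelatin coat | Signal: Immunofluorescence imaging | Benchmarks: TNF-alpha, DMSO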
DENV2 CPE rescue – protects cells from dengue virus 2 cytopathic effect; AID 651640; 350,000 compounds, 1.7% hits; DENV2-infected cells, cytopathic effect rescue, plate reader; CPE inhibition, % at 9.99 µM; in the data active = CPE inhibition above about 20%, passing the limit was not always enough; tested in BHK-21 cells;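 also: 0% = median of neutral control wells and 100% = median of positive control wells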
* marks the source's active call; other numbers are inactive results; ? = inconclusive; · = not tested or not shown; [ ] = remark or other dose. Only some compounds are listed: those with a hit (about 3.1% of all), similar ones and a draw of the others.

SMILES | miR-122 sensor | Cneo AK release | rRNA inh HTS | E-selectin induc | DENV2 CPE rescue
C[C@@H]1CCCCO[C@H](CN(C)CC2CCCCC2)[C@H](C)CN([C@@H](C)CO)C(=O)c2cc(NC(=O)C3CCCCC3)ccc2O1 | 16[16.7 µM] | 0 | 4 | 1 | 3
CO[C@@H]1CN(C)C(=O)c2ccc(NC(=O)c3ccccc3)cc2OC[C@H](C)NC[C@H]1C | · | -2 | 2 | 0 | -6
Cc1ccc(NC(=O)c2ccc(Br)o2)cc1S(=O)(=O)N(C)C | 7 | · | -21* | 0 | -4
COC(=O)C1=CN(Cc2ccc(OC)cc2)C=C(C(=O)OC)C1c1ccsc1 | · | · | -22* | 0 | 8
COc1ccc(CCN2C(=O)C(Oc3ccccc3C)C2c2ccc3c(c2)OCO3)cc1 (centres undefined) | 14 | -3 | 20 | · | ?
C=CCOC(=O)[C@@H]1[C@H]2C(=O)O[C@H](c3ccccc3)[C@H](c3ccccc3)N2[C@H](c2ccc(OCCOC(=O)[C@H]3C[C@H]4C(=O)N5CCC[C@H]5C(=O)N4[C@H]3c3ccc(O)cc3)cc2)[C@@]12C(=O)Nc1ccccc12 | · | -4 | · | · | 2
CCCNC(=O)N1C[C@@H](C)[C@H](OC)CN(C)C(=O)c2cc(NS(=O)(=O)CC(F)(F)F)ccc2OC[C@@H]1C | · | -3 | 4 | 0 | 60*
CO[C@@H]1CN(C)C(=O)c2cc(NC(C)=O)ccc2OC[C@@H](C)N(C(=O)CC2CC2)C[C@H]1C | -13[16.7 µM] | 2 | · | · | 27*
COc1cccc(CNc2ccc3c(c2)ncn3C(C)C)c1OC | 0 | -3 | -21* | 1 | 3
CC(C)C1C(c2ccccc2)N(C)C(c2ccccc2)CC1(O)c1ccccc1 (centres undefined) | -1 | -1 | -30* | · | 3
S=c1[nH]cnc2scc(-c3ccc(Cl)cc3)c12 | -1 | 14 | -51* | 0 | 1
CCC(=O)NC[C@H]1N[C@H](CO)[C@@H]1c1ccc(C2=CCCC2)cc1 | 0[16.7 µM] | -1 | -2 | 0 | ·
COc1ccc2nc(N3C(=O)CNC3=S)sc2c1 | -9 | -10 | -5 | 3 | -4
CC12CCC(=O)N1C(C(=O)Nc1cc(Cl)ccc1N1CCOCC1)CS2 (centres undefined) | 0 | -1 | -16 | 135* | -8
CO[C@@H]1CN(C)C(=O)c2cc(NC(=O)c3cccc(Oc4ccccc4)c3)ccc2OC[C@H](C)NC[C@H]1C | -28[16.7 µM] | · | -3 | 0 | ·
Cc1ccc(-c2nnnn2-c2ccc(C)cc2)cc1 | · | · | -9 | · | -5
COc1cc(S(=O)(=O)NCc2ccncc2)c(OC)cc1C | · | 2 | 8 | · | -6
CCOc1ccccc1-n1c(=S)sc2c(=O)n(-c3ccc(C)cc3)c(=S)[nH]c21 | · | · | 7 | 1 | 1
O=C(Nc1ccc(F)cc1)N1CCCCN2[C@H](CO)[C@H](c3ccc(-c4ccncc4)cc3)[C@H]2C1 | 1[16.7 µM] | 1 | -3 | 0 | -10
OC[C@H]1[C@@H](c2ccc(C3=CCCC3)cc2)[C@H]2CN(CCC(F)(F)F)CCCCN21 | -25[16.7 µM] | 39 | · | · | 4
CCOC(=O)C1=C(C)N(CCCCCC(=O)O)C(=O)NC1c1ccccc1OC(=O)c1cccs1 (centres undefined) | · | · | -1 | 0 | 47*
COc1cc(OC)cc(N(C(=O)c2snc(C(N)=O)c2N)C(C(=O)NCC2CCCO2)c2ccc(C)o2)c1 (centres undefined) | 0 | -2 | -1 | 44* | -4
CCNC(=S)N1CCc2cc(OC)c(OC)cc2C1COc1ccc(F)cc1 (centres undefined) | 3 | -4 | -31* | 4 | ·
COCC(=O)N(C)C[C@@H]1Oc2cc(C#CC3CCCC3)ccc2S(=O)(=O)N([C@H](C)CO)C[C@H]1C | 2[16.7 µM] | · | -3 | 1 | ·
C[C@@H]1CN([C@H](C)CO)C(=O)c2cc(-c3ccccc3)cnc2O[C@H]1CN(C)C(=O)c1cccc(F)c1 | -8[16.7 µM] | · | -4 | 0 | ·
SMILES | miR-122 sensor | Cneo AK release | rRNA inh HTS | E-selectin induc | DENV2 CPE rescue
CCCNC(=O)C[C@H]1CC[C@H]2[C@H](COc3ccc(NS(=O)(=O)CC)cc3C(=O)N2C)O1 | -2[16.7 µM] | 1 | 0 | 0 | -1
Cc1cccc(NC(=O)CCCCCN2C(=O)[C@@H]3Cc4ccccc4CN3C2=O)c1 | 1 | · | -5 | 0 | 1
C[C@@H]1CN([C@@H](C)CO)C(=O)c2cc(NC(=O)CCC(F)(F)F)ccc2O[C@@H]1CN(C)CC1CCCCC1 | 4[16.7 µM] | 9 | 0 | · | 22*
CC1CCCN(C(=O)c2ccc(S(=O)(=O)Nc3ccccc3Cl)cc2)C1 (centres undefined) | 1 | 2 | -4 | 1 | 83*
O=C(Nc1ccc(C(=O)O)cc1)/C(=C\C=C\c1ccccc1)NC(=O)c1ccccc1Br | 2 | -3 | -16* | -2 | -8
CCC(C(=O)NCCCN1CCOCC1)n1c2ccccc2c2nc(=O)cc(C)n21 (centres undefined) | 4 | -2 | 4 | · | -5
COc1ccc2c3c([nH]c2c1)[C@@H](CO)N(CC1CC1)CC31CN(C(=O)c2cccc(F)c2)C1 | · | · | -6 | 0 | 4
COc1ccccc1N1CCN(/N=C/C=C/c2ccccc2[N+](=O)[O-])CC1 | -4 | -2 | -17* | 15 | 0
CCCN(CCC)CCCNC(=O)c1cc2c(=O)[nH]c3ccccc3c2n1C | · | · | -11 | -2 | 29*
O=C(Cc1ccncc1)NCC[C@H]1CC[C@@H](NC(=O)Nc2ccc(F)cc2)[C@@H](CO)O1 | · | 2 | 5 | 0 | 1
C[C@@H]1CN([C@@H](C)CO)C(=O)c2cccc(NS(=O)(=O)c3ccc(Cl)cc3)c2O[C@H]1CN(C)C(=O)Nc1ccc2c(c1)OCO2 | -13[16.7 µM] | 0 | -3 | 98* | -4
CCC(=O)N1N=C(c2c(O)n(C)c(=O)n(C)c2=O)CC1c1ccccc1 (centres undefined) | · | 1 | -46* | 0 | -6
COc1ccc(CN(C)C[C@H]2OCCCC[C@H](C)Oc3ccc(NC(=O)Cc4ccccc4)cc3C(=O)N([C@H](C)CO)C[C@H]2C)cc1 | -1[16.7 µM] | -1 | 2 | 0 | 8
C[C@@H]1C/C=C\C[C@H](c2ccc3c(c2)OCO3)NC(=O)[C@@H](c2ccccc2)CC(=O)N1 | · | · | 5 | · | ·
COc1cccc(NC(=O)Nc2ccc3c(c2)C(=O)N(C)C[C@H](OC)[C@@H](C)CN(C)[C@@H](C)CO3)c1 | · | -7 | 1 | 0 | -3
COCC(=O)N1CC(=O)N2[C@@H](CO)[C@@H](c3ccc(Br)cc3)[C@@H]2C1 | · | · | 4 | 0 | 29*
CCCNC(=O)N(C)C[C@@H]1Oc2cc(C#CCC(C)C)ccc2S(=O)(=O)N([C@@H](C)CO)C[C@H]1C | 21[16.7 µM] | -1 | -12 | 0 | 36*
N#C[C@H]1[C@@H](c2ccccc2C2=CCCC2)[C@@H](CO)N1C(=O)NC1CCCC1 | · | · | -5 | 0 | ?
Clc1ccc(-n2cc(-c3ccc(Br)cc3)[n+]3c2CCCCC3)cc1 | · | · | -46* | · | -1
C[C@@H]1CN([C@@H](C)CO)C(=O)c2cc(-c3cncnc3)cnc2O[C@H]1CN(C)C(=O)Cc1ccccc1 | -13[16.7 µM] | 80* | 4 | 0 | ·
